Key:
[1] = Aqueous solubility of compound in DMSO at pH 7.4 by HPLC analysis; format: physicochemical; details: aqueous medium
In short: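 Solubility measured at pH 7.4. DMSO stock (10 mg/mL) diluted in methanol to five levels to build an HPLC peak-area standard curve. Compound added to 1 mL buffer to make a saturated solution, and the peak area of that solution analysed by HPLC on a C18 column. Solubility calculated from the standard curve.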

[2] = Lipophilicity, log P of the compound in DMSO and n-octanol at pH 7.4 incubated for 10 hrs under stirred condition by HPLC analysis; format: physicochemical; details: n-octanol / aqueous phase pH 7.4, pH 7.4
In short: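 Partition between n-octanol and water: mixture stirred at room temperature for 10 h, then left at 4 °C overnight. Each phase analysed separately by HPLC on a C18 column. Log P taken from the ratio of peak areas in n-octanol and water.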

HCT-116 = test: Antiproliferation activity against human HCT116 cells assessed as cell growth inhibition measured after 72 hrs by MTT assay; format: functional
In short: (§1)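 Cells grown in RPMI-1640 with 10% FBS at 37 °C, 5% CO2, seeded at 4−7 × 10³ cells/well and left to adhere overnight. Exposed to a range of concentrations for 72 h, then MTT (2.5 mg/mL stock) added for 4 h. Formazan dissolved in DMSO and absorbance read at 570 nm. GI50 taken as the concentration giving 50% growth inhibition, reported as mean ± SD of at least three independent experiments.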

HepG2 [3] = test: Antitumor activity against human HepG2 cells xenografted in Balb/c mouse assessed as reduction in tumor volume administered orally as 0.5% MC suspension for 21 days relative to control; format: functional; design: scale not given: the % may be the effect or the level left; details: time 21 day
HepG2 [4] = test: Antiproliferation activity against human HepG2 cells assessed as cell growth inhibition measured after 72 hrs by MTT assay; format: functional; in short: as §1
[5] = Inhibition of porcine brain tubulin polymerization measured every 60 sec for 60 mins in presence of GTP by fluorescence assay; design: species or system Sus scrofa
In short: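 Fluorescence kit assay using 2 mg/mL porcine brain tubulin with 2 mM MgCl₂, 0.5 mM EGTA, 1 mM GTP and 15% glycerol. Compound at various concentrations preincubated 1 min at 37 °C before adding the tubulin mix. Read at ex 355/em 460 nm every 60 s for 60 min. IC50 is the concentration giving 50% inhibition at 60 min; mean ± SD of ≥3 independent experiments.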

A549 = test: Antiproliferation activity against human A549 cells assessed as cell growth inhibition measured after 72 hrs by MTT assay; format: functional; in short: as §1

solubility [1]: < 5 µg/mL
logD at 10 h [2]: 3.18
GI50 (HCT-116): 39.6 nM
GI50 (HepG2 [4]): 8.6 nM
IC50 [5]: 4100 nM
GI50 (A549): 23.2 nM
Compound: CCOc1cccc(Nc2nn(C)c3c2Cc2cc(OCC)c(OCC(N)=O)cc2-3)c1
Activity (HepG2 [3]): 50%

— ChEMBL document CHEMBL4699650, “SAR Investigation and Discovery of Water-Soluble 1-Methyl-1,4-dihydroindeno[1,2-c]pyrazoles as Potent Tubulin Polymerization Inhibitors” (J Med Chem, 2020)
